Source: ChEMBL document CHEMBL4825747, “A Retrospective Look at the Impact of Binding Site Environment on the Optimization of TRPA1 Antagonists” (ACS Med Chem Lett, 2021)
≈ marks a conversion by molar mass, not a printed value.

Experiments:
[1] = Half life in rat at 0.5 mg/kg; format: ADME, organism-based; settings: in vivo
[2] = Protein binding in rat plasma incubated for 4 hrs; format: ADME, cell-free; settings: read-out: PPB (converted)
Method in brief: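 Rat plasma protein binding was determined after 4 h compound incubation rather than the standard 24 h, because of compound instability in rat plasma.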

[3] = Plasma clearance in rat at 0.5 mg/kg; format: ADME, organism-based
[4] = Volume of distribution at steady state in rat at 0.5 mg/kg; format: ADME, organism-based; settings: in vivo, read-out: Vdss
[5] = Unbound volume of distribution at steady state in rat at 0.5 mg/kg; format: ADME, organism-based; settings: in vivo
[6] = molecular target: Transient receptor potential cation channel subfamily A member 1 (Rattus norvegicus, UniProt Q6RI86); test: Antagonist activity at rat TRPA1
Transient receptor potential cation channel subfamily A member 1 (Rattus norvegicus, UniProt Q6RI86), sequence (Q6RI86 whole entry): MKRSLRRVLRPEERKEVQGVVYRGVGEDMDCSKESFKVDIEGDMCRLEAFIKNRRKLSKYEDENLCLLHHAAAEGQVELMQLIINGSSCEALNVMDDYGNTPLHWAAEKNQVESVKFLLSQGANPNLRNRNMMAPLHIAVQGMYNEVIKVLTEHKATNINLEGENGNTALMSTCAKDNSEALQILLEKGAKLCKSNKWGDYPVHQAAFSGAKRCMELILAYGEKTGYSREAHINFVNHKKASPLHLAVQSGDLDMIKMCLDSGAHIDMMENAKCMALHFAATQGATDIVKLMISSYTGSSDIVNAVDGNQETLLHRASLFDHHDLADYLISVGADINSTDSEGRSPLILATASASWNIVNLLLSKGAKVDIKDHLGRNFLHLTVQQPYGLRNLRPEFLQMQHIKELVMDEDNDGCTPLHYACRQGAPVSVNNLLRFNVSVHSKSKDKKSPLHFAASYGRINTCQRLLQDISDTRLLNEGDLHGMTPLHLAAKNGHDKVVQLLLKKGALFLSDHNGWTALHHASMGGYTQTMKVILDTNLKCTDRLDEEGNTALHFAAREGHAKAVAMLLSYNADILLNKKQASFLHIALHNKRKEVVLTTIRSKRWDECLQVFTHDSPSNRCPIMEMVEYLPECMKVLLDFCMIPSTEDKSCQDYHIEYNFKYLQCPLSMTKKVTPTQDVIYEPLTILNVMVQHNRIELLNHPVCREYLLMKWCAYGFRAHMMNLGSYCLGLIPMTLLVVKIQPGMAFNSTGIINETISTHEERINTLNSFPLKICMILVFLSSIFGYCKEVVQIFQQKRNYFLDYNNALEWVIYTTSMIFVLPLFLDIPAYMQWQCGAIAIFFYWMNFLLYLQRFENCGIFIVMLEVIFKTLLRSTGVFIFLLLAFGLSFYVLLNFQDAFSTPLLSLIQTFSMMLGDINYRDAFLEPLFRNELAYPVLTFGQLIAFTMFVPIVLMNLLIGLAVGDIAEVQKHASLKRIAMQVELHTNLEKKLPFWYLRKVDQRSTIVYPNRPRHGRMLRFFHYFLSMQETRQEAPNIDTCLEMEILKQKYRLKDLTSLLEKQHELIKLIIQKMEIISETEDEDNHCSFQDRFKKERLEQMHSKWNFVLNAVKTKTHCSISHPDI
Method in brief: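 In vitro potency read in a CHO cell line-based fluorometric imaging plate reader (FLIPR) Ca2+ assay against the rat TRPA1 channel.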

[7] = Unbound clearance in rat at 0.5 mg/kg; format: ADME, organism-based; settings: in vivo
[8] = Unbound clearance in rat at 1 mg/kg; format: ADME, organism-based; settings: in vivo
[9] = Unbound volume of distribution at steady state in rat at 1 mg/kg; format: ADME, organism-based; settings: in vivo
[10] = Half life in rat at 1 mg/kg; format: ADME, organism-based; settings: in vivo
[11] = Volume of distribution at steady state in rat at 1 mg/kg; format: ADME, organism-based; settings: in vivo, read-out: Vdss
[12] = Permeability across apical to basolateral membrane in MDCK cells; format: ADME, cell-based, Canis lupus familiaris; settings: dog, read-out: permeability
[13] = Kinetic solubility of the compound; format: physicochemical; settings: for solubility kinetic: read-out: Kinetic_solubility
[14] = molecular target: Transient receptor potential cation channel subfamily A member 1 (Rattus norvegicus) (UniProt Q6RI86); test: In vivo antagonist activity at TRPA1 in AITC-induced rat pain model assessed as reduction in pain behaviour when administered orally; format: functional, organism-based
Transient receptor potential cation channel subfamily A member 1 (Rattus norvegicus), sequence (Q6RI86 whole entry): as above

[15] = Plasma clearance in rat at 1 mg/kg; format: ADME, organism-based
[16] = Ratio of fEC50 for in vivo antagonist activity at TRPA1 in AITC-induced rat pain model assessed as reduction in pain behaviour when administered orally to IC50 for antagonist activity at rat TRPA1; format: organism-based; settings: po
Method in brief: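 The in vivo value comes from the oral-dose rat AITC paw-injection model at Tmax, scoring flinching and licking against measured exposures across animals. The in vitro comparator is rat TRPA1 antagonism in a CHO cell-based FLIPR Ca2+ assay.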

[17] = molecular target: Transient receptor potential cation channel subfamily A member 1 (Homo sapiens, UniProt O75762); test: Antagonist activity at human TRPA1 expressed in CHO cells measured by calcium based FLIPR assay; format: cell-based
Transient receptor potential cation channel subfamily A member 1 (Homo sapiens, UniProt O75762), sequence (O75762 whole entry): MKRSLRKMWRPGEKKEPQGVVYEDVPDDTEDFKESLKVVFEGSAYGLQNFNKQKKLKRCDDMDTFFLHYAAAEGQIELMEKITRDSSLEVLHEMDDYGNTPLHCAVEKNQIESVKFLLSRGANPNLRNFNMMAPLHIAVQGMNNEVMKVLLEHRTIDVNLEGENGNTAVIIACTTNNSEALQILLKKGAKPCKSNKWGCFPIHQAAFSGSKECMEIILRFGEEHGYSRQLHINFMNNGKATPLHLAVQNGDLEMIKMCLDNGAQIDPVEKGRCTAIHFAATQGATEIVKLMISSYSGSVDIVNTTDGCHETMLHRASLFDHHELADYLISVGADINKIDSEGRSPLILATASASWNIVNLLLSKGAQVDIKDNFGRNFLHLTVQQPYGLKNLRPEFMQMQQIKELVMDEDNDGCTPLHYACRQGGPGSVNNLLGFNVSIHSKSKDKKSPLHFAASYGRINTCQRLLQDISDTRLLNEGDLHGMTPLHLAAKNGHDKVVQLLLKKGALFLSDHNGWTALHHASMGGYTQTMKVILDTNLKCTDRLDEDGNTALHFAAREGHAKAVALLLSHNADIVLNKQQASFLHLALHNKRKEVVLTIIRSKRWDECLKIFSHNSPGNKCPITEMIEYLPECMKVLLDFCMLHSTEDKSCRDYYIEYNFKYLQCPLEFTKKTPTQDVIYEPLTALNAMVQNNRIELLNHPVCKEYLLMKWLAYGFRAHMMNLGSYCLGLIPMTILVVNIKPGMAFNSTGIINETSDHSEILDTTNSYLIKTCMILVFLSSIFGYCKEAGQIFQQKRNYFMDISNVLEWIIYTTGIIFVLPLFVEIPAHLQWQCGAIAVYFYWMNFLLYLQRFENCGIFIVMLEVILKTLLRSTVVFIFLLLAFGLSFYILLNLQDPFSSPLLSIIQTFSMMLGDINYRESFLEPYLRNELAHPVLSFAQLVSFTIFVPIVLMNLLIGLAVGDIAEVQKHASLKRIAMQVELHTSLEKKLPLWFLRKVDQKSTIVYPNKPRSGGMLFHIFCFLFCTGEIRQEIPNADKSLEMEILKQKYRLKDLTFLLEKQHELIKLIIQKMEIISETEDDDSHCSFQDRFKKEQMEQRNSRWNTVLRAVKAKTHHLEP

[18] = Lipophilicity, log D of the compound at pH 7.4; format: physicochemical; settings: buffer

Row | Compound | half-life [1] [h] | fraction unbound at 4 h [2] | clearance [3] [mL/min/kg] | Vd [4] [L/kg] | fVdss [5] [L/kg] | IC50 [6] [nM] | CL free [7] [mL/min/kg] | CL free [8] [mL/min/kg] | fVdss [9] [L/kg] | half-life [10] [h] | Vd [11] [L/kg] | Papp A→B [12] [×10⁻⁶ cm/s] | Kinetic_solubility [13] [µM] | fEC50 [14] [nM] | clearance [15] [mL/min/kg] | Ratio [16] | IC50 [17] [nM] | solubility kinetic [13] [µM] | logD [18]
1 | C[C@H]1[C@H](F)C[C@@H](C(=O)NCc2cc(-c3ccc(C(F)(F)F)nc3)ncn2)N1S(=O)(=O)c1ccc(F)cc1 | 2.6 | 0.052 | 10 | 2.2 | 42 | 1600 | 192 | – | – | – | – | – | – | – | – | – | – | – | –
2 | C[C@H]1[C@H](F)C[C@@H](C(=O)NCc2cc(-c3cnc(C(F)(F)F)nc3)ncc2C(F)(F)F)N1S(=O)(=O)c1ccc(F)cc1 | – | 0.012 | – | – | – | 10 | – | 642 | 467 | 9.8 | 5.6 | 27.5 | 7 | 3.7 | 7.7 | 0.37 | 1.6 | – | –
3 | C[C@H]1[C@H](F)C[C@@H](C(=O)NCc2cc(-c3cnc(C(F)(F)F)nc3)ncc2F)N1S(=O)(=O)c1ccc(F)cc1 | – | 0.028 | – | – | – | – | – | 157 | 93 | – | 2.6 | – | – | 60 | – | 1.7 | 8.4 | < 1 | –
4 | C[C@H]1[C@H](F)C[C@@H](C(=O)NCc2cc(-c3cnc(C(F)(F)F)nc3)ncn2)N1S(=O)(=O)c1ccc(F)cc1 | 2 | 0.075 | 6.4 | 1.1 | 15 | 390 | 85 | – | – | – | – | 16.5 | – | – | – | – | – | 98 (≈ 53.2 µg/mL) | –
5 | Cn1cnc2ncn(Cc3nn(C[C@H](F)c4ccc(Cl)cc4)c(=O)o3)c(=O)c21 | – | 0.381 | – | – | – | 18 | – | 45 | 3.4 | 1.5 | – | – | – | 390 | – | 22 | 20 | – | 1.2
6 | Cn1cnc2ncn(Cc3nc([C@@H]4CO[C@@H](c5ccc(Cl)cc5)C4)no3)c(=O)c21 | – | 0.192 | – | – | – | 7.4 | – | 89 | 11 | – | – | – | – | 53 | – | – | – | 120 (≈ 49.5 µg/mL) | 1.8
7 | Cn1cnc2ncn(Cc3nc([C@H]4[C@@H]5CN(c6cccc(Cl)c6)C[C@@H]54)no3)c(=O)c21 | – | 0.021 | – | – | – | 7.9 | – | 214 | 110 | – | – | – | 2 | 7.9 | – | 1 | 2.9 | – | 2.9
8 | Cn1cnc2ncn(Cc3nn([C@H]4C[C@H](c5ccc(Cl)cc5)C4)c(=O)o3)c(=O)c21 | – | 0.081 | – | – | – | 14 | – | 123 | 28 | 2.7 | 2.3 | 6.4 | – | 49 | 10 | – | – | 15 (≈ 6.19 µg/mL) | 2.4
